Screens: PubChem, several laboratories
Most compounds without a hit are left out; they make up all but 5.4% or so of the library.
Mdm2 MdmX PPI: human Mdm2/MdmX binding inhibition; O15151+Q00987; SaOS-2 split-luciferase Mdm2/MdmX complementation, luminescence; inhibition, % at 8 µM; 3% of 330,000 active;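 active = inhibition of at least 50% at 8 µM in the primary screen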
aSyn UTR inh: MLPCN primary screen, SNCA 5' untranslated region; alpha-synuclein 5'UTR reporter, inhibitor activity; inhibition, % (tested at 7.5 µM); 0.82% of 300,000 active; AID 1813; in the data active = inhibition above about 60%; inconclusive = no clear call, values can overlap the other calls;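 also: H4 neuroglioblastoma cells stably carrying SNCA 5'UTR luciferase fusion; 0% = DMSO wells and 100% = positive control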
T cruzi inh: T. cruzi replication inhibition; T. cruzi beta-gal in NIH3T3, luminescence, 90 h; inhibition, % (test concentration not listed); 1.4% of 300,000 active;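 active = mean inhibition across valid replicates above about 55%, limit read from the data; inconclusive = mean below that limit but half or more replicates reach it; inactive = mean below it, under half of replicates reach it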;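 also: signal also drops with host cell toxicity which is not excluded here; 0% = plate median of DMSO wells and 100% = zero luminescence signal; higher percent means less beta-gal luminescence so fewer parasites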
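System: Mouse NIH/3T3 fibroblasts infected with β-gal-expressing T. cruzi Tulahuen C4 | Quantity: NIH/3T3 cells, 5,000 per well | Reagent: 5000 reporter trypomastigotes per well | Dosing: Compound pinned at 50 nL/well, DMSO | Schedule: 3 h host attachment, then at least 90 h co-culture | Detection: GalScreen luminescence, 60 min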
SKKanGAS inh: inhibitors of SKKanGAS S. pyogenes growth in kanamycin (SK-promoter or general growth effect); inhibition, % at 7.5 µM; AID 1662; BacTiter-Glo, 6 h; 1.3% of 300,000 active;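 active = mean replicate score, as percent of positive control median, at least 50; inconclusive = mean below 50 but one replicate at or above 50; inactive = mean and every replicate below 50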;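 also: strain carries kanamycin resistance gene driven by streptokinase promoter and grows in 40 µg/ml kanamycin; loss of luminescence reflects streptokinase promoter inhibition or plain growth inhibition; 0% = median of DMSO wells and 100% = positive control at its reference dose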
CSC inhib: cancer stem cell inhibition | cancer stem cell-like cells viability, luminescence | inhibition, % at 7.5 µM | 1.1% of 300,000 active | AID 2717; in the data active = inhibition above about 75%; inconclusive = no clear call, values can overlap the other calls; tested in HMLE shEcad cells
Mdm2 MdmX conf: human Mdm2/MdmX binding inhibition, confirmed; inhibition, % at 8 µM; 55% of 10,000 active; shares compounds with Mdm2 MdmX PPI; AID 489028; luminescent assay; in the data active = inhibition above about 40%
Full FLuc ctr: inhibits full-length luciferase, flagging false Mdm2/MdmX hits. SaOS-2 full-length luciferase counterscreen, luminescence. shares compounds with Mdm2 MdmX PPI. AID 504607. inhibition, % at 8 µM. 77% of 6,200 active;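 active = mean inhibition at 8 µM reaching about 37%, which flags the compound as non-specific, limit read from the data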;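 also: p53-null SaOS-2 cells with luciferase driven by a doxycycline-inducible promoter; compound on cells about two nights before reading with doxycycline added after day one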
Numbers without * were called inactive; i = inactive; ? = inconclusive; · = no result given.

SMILES	Mdm2 MdmX PPI	aSyn UTR inh	T cruzi inh	SKKanGAS inh	CSC inhib	Mdm2 MdmX conf	Full FLuc ctr
COc1ccc(OC)c(-c2nnc3n2N=C(c2ccc(OC)c(OC)c2)CS3)c1	66*	·	·	·	·	60*	79*
CN(C)CCCN(C(=O)CCc1ccccc1)c1nc2ccc(F)cc2s1	18	-70	37	-9	·	·	·
Cc1ccc(CN=c2c([N+](=O)[O-])nn(-c3ccc4c(c3)OCCO4)n2O)cc1	-148	-132	32	6	0	·	·
Oc1ccccc1Nc1nc(NCc2ccco2)c2ccccc2n1	28	12	15	16	·	·	·
Cn1c(CNC(=O)c2ccc3c(c2)OCO3)nnc1SCC(=O)Nc1ccc(F)cc1F	17	10	2	-9	-15	·	·
O=S(=O)(c1ccc(-c2csc(-c3cccnc3)n2)cc1)N1CCCC1	-9	39	14	11	14	·	·
CCOC(=O)C(C)Oc1cccc2c(=O)n(CC(=O)NCc3ccccc3)ccc12 (stereo unspecified)	66*	73*	17	-8	43	50*	67*
Cc1ccc(NC(=O)COC(=O)C2CCN(c3ccc(C(F)(F)F)cn3)CC2)cc1	-40	·	·	·	·	·	·
Nc1nc(NCCO)nc(NC2CCCCC2)c1[N+](=O)[O-]	10	57	-38	-2	-2	·	·
Cc1cccc(NC(=O)c2ccc([N+](=O)[O-])o2)c1C	1	-49	9	6	27	·	·
O=[N+]([O-])/C=C/c1c(OCc2ccccc2)ccc2ccccc12	95*	-5	54	70*	-9	100*	50*
O=C(NCCCN1CCN(c2ccc(F)cc2)CC1)C1CCCN(c2ncnc3c2nc2n3CCCCC2)C1 (stereo unspecified)	21	12	21	4	21	·	·
O=C(CCl)NCc1cc(-c2ccc(Cl)cc2)no1	73*	-65	51	5	59	29	66*
COc1cc2c3nnc(-c4ccc(F)cc4)c-3cn(Cc3ccc(F)cc3)c2cc1OC	100*	11	1	2	7	20	·
CC[C@]12c3[nH]c4ccccc4c3CCN1C(=O)C(CC(=O)NC/C=C(\C)CCC=C(C)C)C[C@@H]2C(=O)N1CCN(C(=O)c2ccco2)CC1 (stereo partly specified)	54*	·	·	·	18	-2	·
CCOC(=O)N1C(=O)[C@](c2ccc(Cl)cc2)(C(C)C)N1C(=O)OCC	80*	-25	-25	8	17	44*	49*
O=C(Nc1ccc([N+](=O)[O-])cc1)C(=O)Nc1cccc(C(=O)O)c1	64*	102*	9	5	32	67*	31
O=C(Nc1ccccc1O)c1ccc(NS(=O)(=O)c2cccc3cccnc23)cc1	77*	i	-16	3	?	24	·
CC(=O)NC12CC3CC(C1)CC(C(=O)N(C)CC(=O)Nc1ccccc1Cl)(C3)C2	-7	6	-6	2	-3	·	·
Cc1csc(NC(=O)Cc2c(F)cccc2Cl)n1	-42	-131	4	-2	7	·	·
O=C(Cn1cnc([N+](=O)[O-])n1)c1ccc(O)c(O)c1	5	-3	32	2	9	·	·
CC(C#N)Sc1ccc(S(=O)(=O)N2CCCC2)cn1 (stereo unspecified)	-15	·	·	·	·	·	·
CCCCCCCNC(=O)C1(CC2CC(c3ccccc3)=NO2)CCNCC1 (stereo unspecified)	54*	·	·	·	21	11	·
Nc1cc(N)c(OCC(F)(F)F)cc1OCC(F)(F)F	78*	-9	2	4	-7	14	·
COc1ccc(C(=O)N/N=C(\C)c2ccccn2)cc1OC	99*	43	18	38	91*	15	·
SMILES	Mdm2 MdmX PPI	aSyn UTR inh	T cruzi inh	SKKanGAS inh	CSC inhib	Mdm2 MdmX conf	Full FLuc ctr
CC(C)(C(=O)O)c1ccc([C@H](O)CCCN2CCC(C(O)(c3ccccc3)c3ccccc3)CC2)cc1	18	0	-2	-2	-9	·	·
CCCCCCOc1ccc(/C(C)=N/NC2=NCCN2)cc1	90*	-46	51	4	100*	31	·
CCCCn1c(N)c(N(CC(C)C)C(=O)CSc2nnc(C)n2-c2ccc(OC)cc2)c(=O)[nH]c1=O	6	-7	-8	8	·	·	·
CNC[C@H](Cc1cccc2ccccc12)NC[C@H](CCSC)NCC1CCC(C(C)(C)C)CC1 (stereo partly specified)	60*	·	·	·	90*	5	·
O=C(C1CC1)N1N=C(C2CCCCC2)CC1(O)C(F)(F)F (stereo unspecified)	3	19	-2	12	-8	·	·
Cc1ccc(NC(=S)/N=C(\N)Nc2nc(C)c3cc(C)ccc3n2)c(C)c1	72*	27	0	11	11	41*	79*
Cc1cc(Cn2nc(C(=O)NCc3cccc(C(F)(F)F)c3)cc2-c2ccccc2)on1	10	·	·	·	15	·	·
CCOC(=O)N1C(=O)[C@@](c2ccc(Cl)cc2)(C(C)C)N1C(=O)OCC	88*	0	-23	3	78*	62*	33
COc1cc(/C=N/NC(=S)NC2CC3CC2C2C=CCC32)ccc1O (stereo unspecified)	63*	-116	-20	-5	44	32	·
COc1ccc(CNc2nc(-c3cccnc3)nn2S(C)(=O)=O)cc1	5	7	-1	4	-22	·	·
O=C1CCNc2cc3ccccc3cc21	65*	78*	9	-6	23	61*	49*
COc1ccccc1N(Cc1ccccc1)S(=O)(=O)c1cccc(C(=O)Nc2ccccn2)c1	67*	28	35	13	32	60*	91*
Cc1cc(C2(c3ccc(O)c(C)c3)C(=O)Nc3ccccc32)ccc1O	57*	40	28	19	?	39	·
O=C(c1cc(COc2cccc(C(F)(F)F)c2)on1)N1CCC(Oc2cccnc2)CC1	23	10	29	-8	18	·	·
Cc1ccc(S(=O)(=O)NCc2ccc(C(=O)NCCCN3CCC(Cc4ccccc4)CC3)cc2)cc1	75*	-9	26	14	8	42*	43*
Oc1ccccc1CN1CCCC(N2CCN(c3cccc(C(F)(F)F)c3)CC2)C1 (stereo unspecified)	29	-1	24	6	·	·	·
COc1ccc(S(=O)(=O)N2CCOC2CNC(=O)C(=O)NCc2ccccc2OC)cc1 (stereo unspecified)	-26	4	0	0	8	·	·
O=C(CN1CCN(c2ccccn2)CC1)N1c2ccccc2Sc2ccc(C(F)(F)F)cc21	28	-4	21	9	14	·	·
